# Source: ChEMBL document CHEMBL3632592, “Identification of Highly Promising Antioxidants/Neuroprotectants Based on Nucleoside 5'-Phosphorothioate Scaffold. Synthesis, Activity, and Mechanisms of Action” (J Med Chem, 2015)
# Active and inactive are the calls of the source. The rule behind the calls is not given here.
# Experiments:
# [1] = Antioxidant activity assessed as ABTS radical scavenging activity after 7 mins; type: physicochemical
# Summary of the method: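 ABTS radical cation made from 7 mM ABTS with 2.45 mM persulfate (final), kept in the dark at room temperature 12–16 h. It was then diluted in water pH 7.4 to A734 0.80 and mixed with compound or Trolox standard (final 0–60 µM). A734 was read at 7 min. Percent inhibition plotted against concentration; at least three runs, in triplicate.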
# [2] = test system: PC-12; assay: cells; details: Rattus norvegicus, PC-12, 1 h
# [3] = target: T1, P2Y purinoceptor 11 (Homo sapiens, UniProt Q96G91); assay: Agonist activity at GFP-tagged human P2Y11R transfected in human 1321N1 cells assessed as increase in intracellular Ca2+ level by fura 2/AM probe-based fluorescence assay; type: functional, cell-based
# T1 sequence (Q96G91 whole entry): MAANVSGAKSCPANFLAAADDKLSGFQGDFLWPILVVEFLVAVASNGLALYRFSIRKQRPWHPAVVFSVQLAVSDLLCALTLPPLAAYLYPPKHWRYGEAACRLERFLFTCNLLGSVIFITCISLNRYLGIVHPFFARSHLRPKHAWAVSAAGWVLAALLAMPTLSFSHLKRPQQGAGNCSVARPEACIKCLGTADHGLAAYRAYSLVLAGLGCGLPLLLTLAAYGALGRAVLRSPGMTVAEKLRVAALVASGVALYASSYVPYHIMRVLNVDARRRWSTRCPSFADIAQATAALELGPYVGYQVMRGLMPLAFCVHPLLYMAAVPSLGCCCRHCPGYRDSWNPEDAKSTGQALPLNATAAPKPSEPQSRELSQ
# [4] = target: P2Y purinoceptor 1 (Homo sapiens, UniProt P47900); assay: Agonist activity at GFP-tagged human P2Y1R transfected in human 1321N1 cells assessed as increase in intracellular Ca2+ level by fura 2/AM probe-based fluorescence assay; type: functional, cell-based
# P2Y purinoceptor 1, sequence (P47900 whole entry): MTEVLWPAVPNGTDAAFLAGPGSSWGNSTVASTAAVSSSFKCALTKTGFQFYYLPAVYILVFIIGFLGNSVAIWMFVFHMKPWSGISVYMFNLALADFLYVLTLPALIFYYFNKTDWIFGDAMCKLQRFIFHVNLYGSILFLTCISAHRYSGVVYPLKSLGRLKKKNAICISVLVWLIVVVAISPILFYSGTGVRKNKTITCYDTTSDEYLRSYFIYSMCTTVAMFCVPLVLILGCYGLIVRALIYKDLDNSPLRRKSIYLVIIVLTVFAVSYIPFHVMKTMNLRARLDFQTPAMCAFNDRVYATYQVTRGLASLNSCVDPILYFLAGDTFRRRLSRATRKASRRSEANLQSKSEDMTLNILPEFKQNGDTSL
# [5] = Antioxidant activity assessed as inhibition of Fe2+-induced DMPO-OH adduct formation from H2O2 preincubated for 30 secs followed by DMPO/H2O2 addition measured after 150 secs by ESR analysis; type: physicochemical
# Summary of the method: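 Fenton/ESR spin trapping: 1 mM ammonium iron(II) sulfate was added to 5–500 µM compound, then Tris buffer pH 7.4 (final pH 7.2–7.4). After 30 s, 100 mM DMPO and 100 mM H2O2 were added (stock concentrations). The ESR spectrum was recorded 150 s after H2O2, at room temperature. DMPO-OH adduct expressed as % of control containing FeSO4, H2O2 and DMPO only.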
# [6] = test system: PC-12; assay: Antioxidant activity in rat PC12 cells assessed as inhibition of Fe2+-induced reactive oxygen species formation at 0.01 to 25 uM after 1 hr by DCFH-DA dye-based fluorometric analysis in presence of P2Y12R antagonist 2-MeS-AMP; type: functional, cell-based
# Summary of the method: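 PC12 cells (DMEM, seeded 24 h) were preincubated 20 min with 50 µM P2Y12 antagonist 2-MeS-AMP. They were then loaded with DCFH-DA, given test compound at 0.01–25 µM, and oxidised with FeSO4 (final 0.16 µM). DCF fluorescence 485/530 nm over 1 h at 37 °C. ROS inhibition compared with no-antagonist control; three independent experiments in triplicate.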
# [7] = test system: NTERA2; assay: Antioxidant activity in human NTERA2 cells assessed as inhibition of Fe2+-induced reactive oxygen species formation at 0.01 to 25 uM after 1 hr by DCFH-DA dye-based fluorometric analysis in presence of P2Y1R antagonist MRS2179; type: functional, cell-based
# Summary of the method: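 Ntera-2 cells (DMEM, seeded 24 h) were preincubated 20 min with 40 µM P2Y1 antagonist MRS2179. They were then loaded with DCFH-DA and treated with compound at 0.01–25 µM, with oxidation started by FeSO4 (final 0.16 µM). DCF fluorescence 485/530 nm, 1 h at 37 °C. Three independent experiments in triplicate.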
# [8] = test system: Cerebral cortex neuron; assay: Neuroprotective activity against Fe2+-induced morphological changes in rat primary cortical neurons at 0.2 to 100 uM after 24 hrs by light microscopic analysis; type: functional, cell-based
# Summary of the method: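 Primary rat cortical neurons were exposed to 3 µM FeSO4 for 24 h, with compound at 0.2, 5 and 100 µM. Morphology (cell number, extensions, cytoskeleton) was examined by light microscopy at 100×.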
# [9] = Half life in human serum at 37 degC by HPLC analysis; type: ADME, cell-free
# Summary of the method: (§1)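 Nucleotides were incubated in human blood serum or RPMI-1640 at 37 °C for 0.5–24 h. Hydrolysis was followed by the change in HPLC peak integration of each analogue over time, and half-life was derived from this.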
# [10] = target: T2, eNPP1 (ectonucleotide pyrophosphatase/phosphodiesterase family member 1) (Homo sapiens, UniProt P22413); assay: (§2) Drug metabolism assessed as human eNPP1-mediated compound hydrolysis at 4 mM after 2 hrs by reverse-phase HPLC analysis relative to ATP; type: ADME; details: human eNPP1 enzyme, read-out: Drug metabolism
# T2 sequence (P22413 whole entry): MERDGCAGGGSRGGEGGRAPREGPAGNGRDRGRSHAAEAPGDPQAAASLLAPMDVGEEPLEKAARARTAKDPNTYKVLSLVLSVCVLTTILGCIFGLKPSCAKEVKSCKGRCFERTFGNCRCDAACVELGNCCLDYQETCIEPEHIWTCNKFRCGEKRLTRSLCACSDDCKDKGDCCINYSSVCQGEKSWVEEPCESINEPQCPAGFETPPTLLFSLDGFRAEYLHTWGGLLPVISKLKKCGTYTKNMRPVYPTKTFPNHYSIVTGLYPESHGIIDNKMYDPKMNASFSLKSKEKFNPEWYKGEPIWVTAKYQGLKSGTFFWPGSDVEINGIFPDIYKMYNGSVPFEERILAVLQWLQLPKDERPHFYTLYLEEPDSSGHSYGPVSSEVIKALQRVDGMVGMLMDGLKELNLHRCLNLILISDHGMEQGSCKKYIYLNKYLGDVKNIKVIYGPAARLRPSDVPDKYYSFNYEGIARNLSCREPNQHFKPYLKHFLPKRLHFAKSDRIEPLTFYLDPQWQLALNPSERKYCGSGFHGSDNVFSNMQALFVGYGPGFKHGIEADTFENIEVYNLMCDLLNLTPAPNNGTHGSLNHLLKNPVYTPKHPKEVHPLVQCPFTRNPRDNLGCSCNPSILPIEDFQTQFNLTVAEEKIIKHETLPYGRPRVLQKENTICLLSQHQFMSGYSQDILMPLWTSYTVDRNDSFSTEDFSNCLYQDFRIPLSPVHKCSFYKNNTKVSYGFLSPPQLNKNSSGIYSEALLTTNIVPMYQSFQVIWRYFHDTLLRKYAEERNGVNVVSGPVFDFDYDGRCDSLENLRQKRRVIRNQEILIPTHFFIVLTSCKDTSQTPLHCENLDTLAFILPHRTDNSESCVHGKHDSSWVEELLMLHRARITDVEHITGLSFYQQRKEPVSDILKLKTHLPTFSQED
# Summary of the method: (§3)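 Human eNPP1 extract (19 µg) was preincubated 3 min at 37 °C in 1 mM CaCl2, 200 mM NaCl, 10 mM KCl, 100 mM Tris pH 8.5, then reaction started with compound (4 mM stock). Stopped after 2 h with ice-cold 1 M perchloric acid, neutralised with KOH, and analysed by RP-HPLC (90% 100 mM TEAA pH 7/10% CH3CN). Degradation from the monophosphate peak after subtracting the acid-only control.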
# [11] = Half life of the compound in RPMI-1640 medium at 37 degC by HPLC analysis; type: ADME; summary of the method: as §1
# [12] = test system: PC-12
# [13] = Metal chelating activity assessed as inhibition of Fe2+-ferrozine complex formation at 80 uM after 10 mins relative to control; type: physicochemical
# Summary of the method: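 FeSO4 (final 10 µM) was mixed with ferrozine (final 20 µM) and nucleotide (final 25–200 µM) in water and agitated 10 min at room temperature. Fe(II)-ferrozine complex absorbance at 562 nm, measured with versus without compound. Mean of three experiments.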
# [14] = Antioxidant activity in human NTERA2 cells assessed as inhibition of Fe2+-induced reactive oxygen species formation at 0.2 uM after 1 hr by DCFH-DA dye-based fluorometric analysis relative to control; type: functional; details: NTERA2, 1 h
# [15] = Neuroprotective activity against Fe2+-induced oxidative damage in rat primary cortical neurons assessed as cell viability after 24 hrs by MTT assay; type: functional, cell-based; details: Cerebral cortex neuron
# Summary of the method: (§4)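 Rat (1-day-old) cortical neurons were grown serum-free in DMEM/F12 with B-27 on poly-ornithine, treated with Ara-C and cultured 5 d. Cells were pretreated with nucleotide (0.01–25 µM), then exposed to FeSO4 3 µM final for 24 h. MTT 1 mg/mL was added for 2 h at 37 °C, formazan dissolved in DMSO, A550 read. Viability given as % of vehicle control; three independent experiments in triplicate.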
# [16] = target: T3, Ectonucleotide pyrophosphatase/phosphodiesterase family member 1 (Homo sapiens, UniProt P22413); assay: as §2; type: ADME; details: 2 h, 4000 µM; summary of the method: as §3
# T3 sequence (P22413 whole entry): T2 sequence (P22413 whole entry)
# [17] = Metal chelating activity assessed as inhibition of Fe2+-ferrozine complex formation after 10 mins; type: physicochemical
# Summary of the method: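 Competitive ferrozine assay. FeSO4 (final 10 µM) and ferrozine (final 20 µM) are mixed with nucleotide in DDW at final 25–200 µM and agitated 10 min at room temperature. Absorbance of the Fe(II)-ferrozine complex is read at 562 nm with and without compound, and inhibition of complex formation is calculated. Three experiments, mean ± S.D.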
# [18] = test system: Cerebral cortex neuron; assay: Neuroprotective activity against Fe2+-induced oxidative damage in rat primary cortical neurons assessed as cell viability at 0.01 to 25 uM after 24 hrs by MTT assay; type: functional, cell-based; summary of the method: as §4
Structure (SMILES),IC50 [1] [µM],IC50 [2] [µM],EC50 [3] [nM],EC50 [4] [nM],IC50 [5] [µM],other results
Nc1ncnc2c1ncn2[C@@H]1O[C@H](COP(=O)(O)OP(=O)(O)OP(=O)(O)O)[C@@H](O)[C@H]1O [ADENOSINE TRIPHOSPHATE],60,–,–,–,–,–
Nc1nc(Cl)nc2c1ncn2[C@@H]1O[C@H](COP(=O)(S)OP(=O)(O)OP(=O)(O)O)[C@@H](O)[C@H]1O (stereo in doubt; 9A),25,106,9100,730,37,–
CSc1nc(N)c2ncn([C@@H]3O[C@H](COP(=O)(S)OP(=O)(O)O)[C@@H](O)[C@H]3O)c2n1 (stereo in doubt; 7A) [listing 1 of 2 here],–,–,–,–,–,inhibition [6]: inactive; inhibition [7]: inactive; Activity [8]: Active
CSc1nc(N)c2ncn([C@@H]3O[C@H](COP(=O)(S)OP(=O)(O)O)[C@@H](O)[C@H]3O)c2n1 (stereo in doubt; 7A) [listing 2 of 2 here],12.5,–,3200,2.6,37,"half-life [9]: 900 min; metabolised at 2 h, 4000 µM [10]: 36.6%; half-life [11]: 900 min; IC50 [12]: 80 nM; inhibition (INH) [13]: 50%; inhibition at 0.2 µM [14]: 50%; EC50 [15]: 40 nM"
CSc1nc(N)c2ncn([C@@H]3O[C@H](COP(=O)(S)OP(=O)(O)O)[C@@H](O)[C@H]3O)c2n1 (stereo in doubt; 7B) [listing 1 of 2 here],12,–,1000,17,38,Drug metabolism [16]: 23.7%; IC50 [12]: 600 nM
Nc1nc(Cl)nc2c1ncn2[C@@H]1O[C@H](COP(=O)(S)OP(=O)(O)O)[C@@H](O)[C@H]1O (stereo in doubt; 8A),11,0.2,1400,30,36,–
Nc1nc(Cl)nc2c1ncn2[C@@H]1O[C@H](COP(=O)(S)OP(=O)(O)OP(=O)(O)O)[C@@H](O)[C@H]1O (stereo in doubt; 9B),24,–,1100,880,27,IC50 [12]: 100000 nM
Nc1nc(Cl)nc2c1ncn2[C@@H]1O[C@H](COP(=O)(S)OP(=O)(O)O)[C@@H](O)[C@H]1O (stereo in doubt; 8B),12,–,500,1500,39,IC50 [12]: 110 nM
O=C(O)CN(CCN(CC(=O)O)CC(=O)O)CC(=O)O [EDETIC ACID],–,–,–,–,54,–
O=C(O)CN(CCN(CC(=O)O)CC(=O)O)CCN(CC(=O)O)CC(=O)O [PENTETIC ACID],–,–,–,–,–,IC50 [17]: 90 µM
Cc1c(C)c2c(c(C)c1O)CCC(C)(C(=O)O)O2 (stereo not given) [TROLOX],18,–,–,–,–,IC50 [17]: 150 µM
O=C(O)CC(O)(CC(=O)O)C(=O)O [CITRIC ACID],–,–,–,–,–,IC50 [17]: 300 µM
Nc1ncnc2c1ncn2[C@@H]1O[C@H](COP(=O)(O)OP(=O)(O)S)[C@@H](O)[C@H]1O (stereo not given in full),15,20,32700,1270,19,IC50 [17]: 85 µM
CSc1nc(N)c2ncn([C@@H]3O[C@H](COP(=O)(S)OP(=O)(O)O)[C@@H](O)[C@H]3O)c2n1 (stereo in doubt; 7B) [listing 2 of 2 here],–,–,–,–,–,Activity [18]: Active
Nc1nc(Cl)nc2c1ncn2[C@@H]1O[C@H](COP(=O)(O)OP(=O)(O)S)[C@@H](O)[C@H]1O (stereo not given in full),13,5,1000,90,21,–
CSc1nc(N)c2ncn([C@@H]3O[C@H](COP(=O)(O)OP(=O)(O)S)[C@@H](O)[C@H]3O)c2n1 (stereo not given in full),15,12,900,37,21,–
Nc1ncnc2c1ncn2[C@@H]1O[C@H](COP(=O)(S)OP(=O)(O)O)[C@@H](O)[C@H]1O (stereo in doubt; 6A),20,38,4500,80,31,half-life [9]: 870 min; half-life [11]: 870 min
Nc1ncnc2c1ncn2[C@@H]1O[C@H](COP(=O)(S)OP(=O)(O)O)[C@@H](O)[C@H]1O (stereo in doubt; 6B),22,–,8700,130,36,IC50 [12]: 39000 nM
